From ChEMBL document CHEMBL1134569, “Synthesis and in vitro and in vivo antimalarial activity of new 4-anilinoquinolines” (J Med Chem, 2001)
Where “and” joins values, the source holds several entries; their conditions need not be identical. Equal entries are not always repeated.

Legend:
[1] = Cytotoxicity upon MRC-5 cells (diploid embryonic lung cell line) at 12.5 uM; type: cell-based, MRC5; settings: human
Summary of the method: (§1)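 MRC-5 human diploid embryonic lung cells seeded at 5000/well, washed after 24 h, then given 2-fold drug dilutions in RPMI + 5% FCS (final DMSO below 0.5%). Incubated at 37 °C, 5% CO₂, for 7 days. MTT read-out at 540 nm, scored as percent absorbance reduction versus untreated controls.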

[2] = Cytotoxicity upon MRC-5 cells (diploid embryonic lung cell line) at 3.1 uM; type: cell-based, MRC5; settings: human; summary of the method: as §1
[3] = Cytotoxicity upon MRC-5 cells (diploid embryonic lung cell line) at 6.3 uM; type: cell-based, MRC5; settings: human; summary of the method: as §1
Plasmodium falciparum = assay: Inhibitory activity against chloroquine-resistant Plasmodium falciparum FcB1R; type: functional, organism-based
[4] = Cytotoxicity upon MPMs (mouse peritoneal macrophages) at 2 uM
Summary of the method: (§2)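 Mouse peritoneal macrophages harvested 48 h after potato-starch stimulation and seeded at 30000 cells/well. After 24 h, washed and exposed to 2-fold drug dilutions in RPMI + 5% FCS (final DMSO below 0.5%) at 37 °C, 5% CO₂, for 7 days. Toxicity scored microscopically as toxic or not versus untreated controls.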

[5] = Cytotoxicity upon MRC-5 cells (diploid embryonic lung cell line) at 1 uM; type: cell-based, MRC5; settings: human; summary of the method: as §1
[6] = Cytotoxicity upon MRC-5 cells (diploid embryonic lung cell line) at 32 uM; type: cell-based, MRC5; settings: human; summary of the method: as §1
[7] = Cytotoxicity upon MRC-5 cells (diploid embryonic lung cell line) at 8 uM; type: cell-based, MRC5; settings: human; summary of the method: as §1
[8] = Cytotoxicity upon MPMs (mouse peritoneal macrophages) at 32 uM; summary of the method: as §2
[9] = Cytotoxicity upon MPMs (mouse peritoneal macrophages) at 8 uM; summary of the method: as §2
[10] = Cytotoxicity upon MPMs (mouse peritoneal macrophages) at 12.5 uM conc.;NT=No Toxicity; summary of the method: as §2
[11] = Cytotoxicity upon MPMs (mouse peritoneal macrophages) at 3.1 uM conc.;NT=No Toxicity; summary of the method: as §2
[12] = Cytotoxicity upon MPMs (mouse peritoneal macrophages) at 6.3 uM; summary of the method: as §2

Compound | cytotoxicity at 12.5 µM [1] | cytotoxicity at 3.1 µM [2] | cytotoxicity at 6.3 µM [3] | IC50 (Plasmodium falciparum; Plasmodium falciparum) | NT [4] | cytotoxicity at 1 µM [5] | cytotoxicity at 32 µM [6] | cytotoxicity at 8 µM [7] | Cytotoxicity [8] | Cytotoxicity [9] | NT [10] | NT [11] | NT [12] | IC50 (Plasmodium falciparum)
O=C(CN1CCc2ccccc2C1)Nc1cc(CO)cc(Nc2ccnc3cc(Cl)ccc23)c1 | 0% | 0% | 0% | 1450 nM | – | – | – | – | – | – | – | – | – | –
CN(C)CCN(C)Cc1cc(NC(=O)CN2CCCCC2)cc(Nc2ccnc3cc(Cl)ccc23)c1 | – | – | – | 5 nM | Cytotoxicity upon MPMs at 2 uM | 43% | 100% | 100% | Cytotoxicity upon MPMs at 32 uM | Cytotoxicity upon MPMs at 32 uM | – | – | – | –
O=C(CN1CCCCC1)Nc1cc(CNCc2ccccc2)cc(Nc2ccnc3cc(Cl)ccc23)c1 | – | – | – | 8.5 nM | Cytotoxicity upon MPMs at 2 uM | 96% | 100% | 100% | Cytotoxicity upon MPMs at 32 uM | Cytotoxicity upon MPMs at 32 uM | – | – | – | –
O=C(CNCc1ccc(Cl)cc1)Nc1cc(CO)cc(Nc2ccnc3cc(Cl)ccc23)c1 | 0% | 0% | 0% | 855 nM | – | – | – | – | – | – | – | – | – | –
O=C(CN1CCCCC1)Nc1cc(CN2CCCC2)cc(Nc2ccnc3cc(Cl)ccc23)c1 | – | – | – | 6.9 nM | Cytotoxicity upon MPMs at 2 uM | 0% | 100% | 100% | Cytotoxicity upon MPMs at 32 uM | Cytotoxicity upon MPMs at 32 uM | – | – | – | –
CC1CCN(CCCCC(=O)Nc2cc(CO)cc(Nc3ccnc4cc(Cl)ccc34)c2)CC1 | 0% | 0% | 0% | 465 nM | – | – | – | – | – | – | Cytotoxicity upon MPMs at 6.3 uM | Cytotoxicity upon MPMs at 6.3 uM | Cytotoxicity upon MPMs at 6.3 uM | –
O=C(CN1CCCCC1)Nc1cc(CNCCN2CCCC2)cc(Nc2ccnc3cc(Cl)ccc23)c1 | – | – | – | 10.2 nM | Cytotoxicity upon MPMs at 2 uM | – | 100% | 100% | Cytotoxicity upon MPMs at 32 uM | – | – | – | – | 6.6 nM and 7.9 nM
O=C(C[n+]1ccccc1)Nc1cc(CO)cc(Nc2ccnc3cc(Cl)ccc23)c1.[Cl-] | 0% | 0% | 0% | 927 nM | – | – | – | – | – | – | Cytotoxicity upon MPMs at 6.3 uM | Cytotoxicity upon MPMs at 6.3 uM | Cytotoxicity upon MPMs at 6.3 uM | –
O=C(CN1CCOCC1)Nc1cc(CO)cc(Nc2ccnc3cc(Cl)ccc23)c1 | 0% | 0% | 0% | > 1000 nM | – | – | – | – | – | – | Cytotoxicity upon MPMs at 6.3 uM | Cytotoxicity upon MPMs at 6.3 uM | Cytotoxicity upon MPMs at 6.3 uM | –
O=C(CN1CCCCC1)Nc1cc(CN2CCC(O)CC2)cc(Nc2ccnc3cc(Cl)ccc23)c1 | – | – | – | 6.5 nM | Cytotoxicity upon MPMs at 2 uM | 0% | 100% | 100% | Cytotoxicity upon MPMs at 32 uM | Cytotoxicity upon MPMs at 32 uM | – | – | – | –
O=C(CN1CCCCC1)Nc1cc(CN2CCN(Cc3ccc([N+](=O)[O-])cc3)CC2)cc(Nc2ccnc3cc(Cl)ccc23)c1 | – | – | – | 13.2 nM | Cytotoxicity upon MPMs at 2 uM | 0% | 100% | 99% | Cytotoxicity upon MPMs at 32 uM | Cytotoxicity upon MPMs at 32 uM | – | – | – | –
O=C(CN1CCCCC1)Nc1cc(CN2CCN(Cc3ccc(Cl)cc3)CC2)cc(Nc2ccnc3cc(Cl)ccc23)c1 | – | – | – | 11.5 nM | Cytotoxicity upon MPMs at 2 uM | 0% | 100% | 100% | Cytotoxicity upon MPMs at 32 uM | Cytotoxicity upon MPMs at 32 uM | – | – | – | –
O=C(Nc1cc(CO)cc(Nc2ccnc3cc(Cl)ccc23)c1)c1ccccc1 | 0% | 0% | 0% | > 1000 nM | – | – | – | – | – | – | Cytotoxicity upon MPMs at 6.3 uM | Cytotoxicity upon MPMs at 6.3 uM | Cytotoxicity upon MPMs at 6.3 uM | –
COc1ccc(CN2CCN(Cc3cc(NC(=O)CN4CCCCC4)cc(Nc4ccnc5cc(Cl)ccc45)c3)CC2)cc1 | – | – | – | 11 nM | Cytotoxicity upon MPMs at 2 uM | 50% | 100% | 100% | Cytotoxicity upon MPMs at 32 uM | Cytotoxicity upon MPMs at 32 uM | – | – | – | –
CN1CCN(CC(=O)Nc2cc(CO)cc(Nc3ccnc4cc(Cl)ccc34)c2)CC1 | 0% | 0% | 0% | 344 nM | – | – | – | – | – | – | Cytotoxicity upon MPMs at 6.3 uM | Cytotoxicity upon MPMs at 6.3 uM | Cytotoxicity upon MPMs at 6.3 uM | –
CC(C)(C)NCc1cc(NC(=O)CN2CCCCC2)cc(Nc2ccnc3cc(Cl)ccc23)c1 | – | – | – | 3.7 nM | Cytotoxicity upon MPMs at 2 uM | 0% | 100% | 100% | Cytotoxicity upon MPMs at 32 uM | Cytotoxicity upon MPMs at 32 uM | – | – | – | –
CN1CCN(Cc2cc(NC(=O)CN3CCCCC3)cc(Nc3ccnc4cc(Cl)ccc34)c2)CC1 | – | – | – | 7.5 nM | Cytotoxicity upon MPMs at 2 uM | 0% | 83% | 80% | Cytotoxicity upon MPMs at 32 uM | Cytotoxicity upon MPMs at 32 uM | – | – | – | –
CC1CCN(CCCCCC(=O)Nc2cc(CO)cc(Nc3ccnc4cc(Cl)ccc34)c2)CC1 | 0% | 0% | 0% | 304 nM | – | – | – | – | – | – | Cytotoxicity upon MPMs at 6.3 uM | Cytotoxicity upon MPMs at 6.3 uM | Cytotoxicity upon MPMs at 6.3 uM | –
O=C(CN1CCCCC1)Nc1cc(CNCc2ccc(C(F)(F)F)cc2)cc(Nc2ccnc3cc(Cl)ccc23)c1 | – | – | – | 5.5 nM | Cytotoxicity upon MPMs at 2 uM | 0% | 100% | 100% | Cytotoxicity upon MPMs at 32 uM | Cytotoxicity upon MPMs at 32 uM | – | – | – | –
O=C(CN1CCCCC1)Nc1cc(CNC(c2ccccc2)c2ccccc2)cc(Nc2ccnc3cc(Cl)ccc23)c1 | – | – | – | 9.1 nM | Cytotoxicity upon MPMs at 2 uM | 0% | 100% | 100% | Cytotoxicity upon MPMs at 32 uM | Cytotoxicity upon MPMs at 32 uM | – | – | – | –
O=C(CN1CCCCC1)Nc1cc(CNc2ccccc2)cc(Nc2ccnc3cc(Cl)ccc23)c1 | – | – | – | 21.2 nM | Cytotoxicity upon MPMs at 2 uM | 0% | 100% | 100% | Cytotoxicity upon MPMs at 32 uM | Cytotoxicity upon MPMs at 32 uM | – | – | – | –
O=C(CN1CCCCC1)Nc1cc(CN2CCN(Cc3ccccc3)CC2)cc(Nc2ccnc3cc(Cl)ccc23)c1 | – | – | – | 13 nM | Cytotoxicity upon MPMs at 2 uM | 0% | 100% | 100% | Cytotoxicity upon MPMs at 32 uM | Cytotoxicity upon MPMs at 32 uM | – | – | – | –
O=C(CN1CCC(O)CC1)Nc1cc(CO)cc(Nc2ccnc3cc(Cl)ccc23)c1 | 0% | 0% | 0% | 1050 nM | – | – | – | – | – | – | – | – | – | –
O=C(CN1CCCCC1)Nc1cc(CN2CCN(c3ccccc3)CC2)cc(Nc2ccnc3cc(Cl)ccc23)c1 | – | – | – | 5.5 nM | Cytotoxicity upon MPMs at 2 uM | 0% | 100% | 100% | Cytotoxicity upon MPMs at 32 uM | Cytotoxicity upon MPMs at 32 uM | – | – | – | –
O=C(CN1CCCCC1)Nc1cc(CN2CCN(Cc3ccc4c(c3)OCO4)CC2)cc(Nc2ccnc3cc(Cl)ccc23)c1 | – | – | – | 6.9 nM | Cytotoxicity upon MPMs at 2 uM | 86% | 100% | 99% | Cytotoxicity upon MPMs at 32 uM | Cytotoxicity upon MPMs at 32 uM | – | – | – | –
O=C(CN1CCCCC1)Nc1cc(CN2CCN(CCO)CC2)cc(Nc2ccnc3cc(Cl)ccc23)c1 | – | – | – | 11.5 nM | Cytotoxicity upon MPMs at 2 uM | 0% | 100% | 100% | Cytotoxicity upon MPMs at 32 uM | Cytotoxicity upon MPMs at 32 uM | – | – | – | –
O=C(CN1CCCCC1)Nc1cc(CN2CCN(C(c3ccccc3)c3ccccc3)CC2)cc(Nc2ccnc3cc(Cl)ccc23)c1 | – | – | – | 12.5 nM | Cytotoxicity upon MPMs at 2 uM | 87% | 98% | 97% | Cytotoxicity upon MPMs at 32 uM | Cytotoxicity upon MPMs at 32 uM | – | – | – | –
